# Where a chain is given by its changes, count along the chain named. The source made the active and inactive calls. The rule behind the calls is not given here.
# Experiments:
# CXC chemokine receptor 3 = target: T1, CXC chemokine receptor 3 (Macaca mulatta, UniProt B8PY99); experiment: Displacement of [125I]-IP10 from rhesus monkey CXCR3 expressed in human PBMC after 2 hrs in RPMI buffer by scintillation counting
# T1 sequence (B8PY99 whole entry): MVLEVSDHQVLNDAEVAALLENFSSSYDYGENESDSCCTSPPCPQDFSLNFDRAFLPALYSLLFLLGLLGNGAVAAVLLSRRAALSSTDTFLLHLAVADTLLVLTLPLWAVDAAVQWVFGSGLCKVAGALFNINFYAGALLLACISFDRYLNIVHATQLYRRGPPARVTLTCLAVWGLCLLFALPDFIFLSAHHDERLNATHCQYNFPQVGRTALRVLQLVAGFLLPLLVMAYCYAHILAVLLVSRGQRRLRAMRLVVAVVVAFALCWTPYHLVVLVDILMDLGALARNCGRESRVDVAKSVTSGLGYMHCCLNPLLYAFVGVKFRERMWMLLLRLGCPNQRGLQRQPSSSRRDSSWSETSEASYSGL
# Method in brief: (§1)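 PBMC bearing CXCR3 were co-incubated with antagonist and recombinant human [125I]-IP10 for 2 h at room temperature in RPMI-1640 (no phenol red) with 0.5% BSA. Cells were harvested onto filter plates and bound radioactivity was counted by scintillation. IC50 values are means of three experiments.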
# [1] = Clearance in dog at 1 mg/kg, iv; assay type: ADME, organism-based, Canis lupus familiaris; set-up: dose 1 mg/kg, route intravenous; details: in vivo
# [2] = Volume of distribution at steady state in rat at 0.5 mg/kg, iv; assay type: ADME, organism-based; set-up: dose 0.5 mg/kg, route intravenous; details: in vivo, read-out: Vdss
# [3] = Mean residence time in dog at 1 mg/kg, iv; assay type: ADME, organism-based, Canis lupus familiaris; set-up: dose 1 mg/kg, route intravenous; details: in vivo
# [4] = Mean residence time in rat at 0.5 mg/kg, iv; assay type: ADME, organism-based; set-up: dose 0.5 mg/kg, route intravenous; details: in vivo
# [5] = Oral bioavailability in dog at 2.5 mg/kg; assay type: ADME, organism-based, Canis lupus familiaris; details: in vivo
# [6] = Clearance in cynomolgus monkey at 1 mg/kg, iv; assay type: ADME, organism-based, Macaca fascicularis; set-up: dose 1 mg/kg, route intravenous; details: in vivo
# Mus musculus = experiment: Effect on bleomycin-induced cellular recruitment in sc dosed mouse assessed as inhibition of cellular infiltration measured 6 days after bleomycin challenge; assay type: functional, organism-based
# [7] = Clearance in rat at 0.5 mg/kg, iv; assay type: ADME, organism-based; set-up: dose 0.5 mg/kg, route intravenous; details: in vivo
# Cytochrome P450 3A4 = Cytochrome P450 3A4 (Homo sapiens, UniProt P08684); experiment: Inhibition of CYP3A4; assay type: ADME
# Blood [8] = experiment: Drug level in bleomycin-induced mouse blood at 3 mg/mL, sc; assay type: ADME, tissue-based
# [9] = Oral bioavailability in rat at 2 mg/kg; assay type: ADME, organism-based; details: in vivo
# [10] = Volume of distribution at steady state in dog at 1 mg/kg, iv; assay type: ADME, organism-based, Canis lupus familiaris; set-up: dose 1 mg/kg, route intravenous; details: in vivo, read-out: Vdss
# [11] = Volume of distribution at steady state in mouse at 0.5 mg/kg, iv; assay type: ADME, organism-based; set-up: dose 0.5 mg/kg, route intravenous; details: in vivo, read-out: Vdss
# [12] = target: T2, C-X-C chemokine receptor type 3 (Mus musculus, UniProt O88410); experiment: Displacement of [125I]-IP10 from mouse CXCR3 expressed in human PBMC after 2 hrs in RPMI buffer by scintillation counting; method in brief: as §1
# T2 sequence (O88410 whole entry): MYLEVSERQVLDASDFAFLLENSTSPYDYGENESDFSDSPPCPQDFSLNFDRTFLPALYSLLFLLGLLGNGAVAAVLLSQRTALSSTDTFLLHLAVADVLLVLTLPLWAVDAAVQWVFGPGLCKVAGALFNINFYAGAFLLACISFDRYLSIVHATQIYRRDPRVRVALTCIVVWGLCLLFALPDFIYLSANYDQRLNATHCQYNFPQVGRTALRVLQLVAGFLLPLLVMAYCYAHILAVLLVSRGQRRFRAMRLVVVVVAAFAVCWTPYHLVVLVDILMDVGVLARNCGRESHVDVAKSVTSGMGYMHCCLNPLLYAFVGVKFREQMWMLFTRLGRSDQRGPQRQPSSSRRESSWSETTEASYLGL
# [13] = Volume of distribution at steady state in cynomolgus monkey at 1 mg/kg, iv; assay type: ADME, organism-based, Macaca fascicularis; set-up: dose 1 mg/kg, route intravenous; details: in vivo, read-out: Vdss
# Cytochrome P450 2C9 = Cytochrome P450 2C9 (Homo sapiens, UniProt P11712); experiment: Inhibition of CYP2C9; assay type: ADME
# [14] = target: T3, C-X-C chemokine receptor type 3 (Homo sapiens, UniProt P49682); experiment: Displacement of [125I]-1P10 from human CXCR3 expressed in human PBMC after 2 hrs by scintillation counting in plasma
# T3 sequence (P49682 whole entry): T1 sequence (B8PY99 whole entry) with A83T, A259V
# Method in brief: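 [125I]-IP10 displacement from CXCR3 on PBMC: cells co-incubated with antagonist and recombinant human [125I]-IP10 for 2 h at room temperature in EDTA-anticoagulated human plasma (from frozen stocks) in place of RPMI buffer. Filter harvest and scintillation counting; IC50 values are means of three experiments.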
# Blood [15] = experiment: Drug level in bleomycin-induced mouse blood at 10 mg/mL, sc; assay type: ADME, tissue-based
# Blood [16] = experiment: Drug level in bleomycin-induced mouse blood at 0.3 mg/mL, sc; assay type: ADME, tissue-based
# Blood [17] = experiment: Drug level in bleomycin-induced mouse blood at 0.1 mg/mL, sc; assay type: ADME, tissue-based
# [18] = Clearance in mouse at 0.5 mg/kg, iv; assay type: ADME, organism-based; set-up: dose 0.5 mg/kg, route intravenous; details: in vivo
# [19] = Oral bioavailability in mouse at 2 mg/kg; assay type: ADME, organism-based; details: in vivo
# [20] = target: T4, C-X-C chemokine receptor type 3 (Canis lupus familiaris, UniProt Q5KSK8); experiment: Displacement of [125I]-IP10 from dog CXCR3 expressed in human PBMC after 2 hrs in RPMI buffer by scintillation counting; method in brief: as §1
# T4 sequence (Q5KSK8 whole entry): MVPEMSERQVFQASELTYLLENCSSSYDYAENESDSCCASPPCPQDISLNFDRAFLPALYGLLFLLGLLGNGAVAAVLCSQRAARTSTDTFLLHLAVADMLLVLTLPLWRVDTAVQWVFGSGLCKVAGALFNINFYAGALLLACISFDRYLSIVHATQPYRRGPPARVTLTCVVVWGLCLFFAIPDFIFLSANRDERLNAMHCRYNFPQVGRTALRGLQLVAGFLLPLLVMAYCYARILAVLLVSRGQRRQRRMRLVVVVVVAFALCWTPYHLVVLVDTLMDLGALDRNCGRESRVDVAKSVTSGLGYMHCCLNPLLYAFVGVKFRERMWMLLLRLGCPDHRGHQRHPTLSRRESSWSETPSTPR
# [21] = Mean residence time in mouse at 0.5 mg/kg, iv; assay type: ADME, organism-based; set-up: dose 0.5 mg/kg, route intravenous; details: in vivo
# Cytochrome P450 2D6 = Cytochrome P450 2D6 (Homo sapiens, UniProt P10635); experiment: Inhibition of CYP2D6; assay type: ADME
# Blood [22] = experiment: Drug level in bleomycin-induced mouse blood at 1 mg/mL, sc; assay type: ADME, tissue-based
# [23] = target: T3, C-X-C chemokine receptor type 3; experiment: Displacement of [125I]-ITAC from human CXCR3 expressed in human PBMC after 2 hrs in RPMI buffer by scintillation counting
# Chain of Cytochrome P450 2C9 (P11712 whole entry): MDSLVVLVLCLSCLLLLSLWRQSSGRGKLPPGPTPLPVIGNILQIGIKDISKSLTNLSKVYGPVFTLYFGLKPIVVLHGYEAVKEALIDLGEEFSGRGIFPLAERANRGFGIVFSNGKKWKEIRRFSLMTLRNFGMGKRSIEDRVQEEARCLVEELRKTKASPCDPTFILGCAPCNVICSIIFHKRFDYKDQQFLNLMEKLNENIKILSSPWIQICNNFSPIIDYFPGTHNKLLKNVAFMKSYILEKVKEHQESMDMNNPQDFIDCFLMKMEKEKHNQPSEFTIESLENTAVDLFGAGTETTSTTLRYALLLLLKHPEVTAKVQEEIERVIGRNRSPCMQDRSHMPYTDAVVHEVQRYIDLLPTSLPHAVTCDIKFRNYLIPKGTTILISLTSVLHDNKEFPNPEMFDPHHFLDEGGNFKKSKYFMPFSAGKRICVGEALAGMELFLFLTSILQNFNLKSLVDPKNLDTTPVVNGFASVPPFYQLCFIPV
# Chain of Cytochrome P450 2D6 (P10635 whole entry): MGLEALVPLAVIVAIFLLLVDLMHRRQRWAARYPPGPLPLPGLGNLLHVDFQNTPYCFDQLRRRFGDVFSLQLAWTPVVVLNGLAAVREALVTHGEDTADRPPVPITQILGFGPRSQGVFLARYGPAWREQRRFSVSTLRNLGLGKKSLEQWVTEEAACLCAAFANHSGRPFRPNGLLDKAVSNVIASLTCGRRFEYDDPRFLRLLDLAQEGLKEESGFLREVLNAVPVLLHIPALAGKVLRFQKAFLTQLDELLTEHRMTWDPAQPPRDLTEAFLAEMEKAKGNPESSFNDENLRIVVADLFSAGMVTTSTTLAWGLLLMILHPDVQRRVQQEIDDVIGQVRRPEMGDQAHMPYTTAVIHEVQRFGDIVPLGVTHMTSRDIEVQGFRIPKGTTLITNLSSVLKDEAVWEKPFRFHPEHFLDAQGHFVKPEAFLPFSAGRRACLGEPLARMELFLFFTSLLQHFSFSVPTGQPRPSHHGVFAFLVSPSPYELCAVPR
# Chain of Cytochrome P450 3A4 (P08684 whole entry): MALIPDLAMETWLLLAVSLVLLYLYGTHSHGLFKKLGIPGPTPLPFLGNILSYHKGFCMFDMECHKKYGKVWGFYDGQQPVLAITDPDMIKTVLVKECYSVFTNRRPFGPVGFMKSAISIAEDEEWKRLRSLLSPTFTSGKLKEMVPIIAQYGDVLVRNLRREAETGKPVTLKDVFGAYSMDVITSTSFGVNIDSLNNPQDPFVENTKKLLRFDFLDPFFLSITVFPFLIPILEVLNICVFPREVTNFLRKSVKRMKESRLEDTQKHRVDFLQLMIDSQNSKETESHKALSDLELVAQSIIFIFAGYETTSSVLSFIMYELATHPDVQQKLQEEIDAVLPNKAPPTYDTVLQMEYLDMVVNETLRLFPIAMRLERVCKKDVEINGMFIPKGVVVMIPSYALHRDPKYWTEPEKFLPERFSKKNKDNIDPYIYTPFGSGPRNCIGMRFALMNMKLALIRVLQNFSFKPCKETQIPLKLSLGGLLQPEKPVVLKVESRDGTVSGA
compound,measurement,setting,value
CCS(=O)(=O)CCN(C(=O)Cc1ccc(F)c(C(F)(F)F)c1)[C@H](C)c1nc2ncccc2c(=O)n1-c1ccc(OCC(F)(F)F)cc1,IC50,CXC chemokine receptor 3,2 nM
same,clearance,[1],7.5 mL/min/kg
same,Vd,[2],2.5 L/kg
same,MRT,[3],2.5 h
same,MRT,[4],0.65 h
same,bioavailability,[5],25%
same,clearance,[6],14.5 mL/min/kg
same,Activity,Mus musculus,Active
same,clearance,[7],65 mL/min/kg
same,Activity,Cytochrome P450 3A4,Active
same,Drug uptake,Blood [8],18 ng/mL
same,bioavailability,[9],26%
same,Vd,[10],1.1 L/kg
same,Vd,[11],0.8 L/kg
same,IC50,[12],3 nM
same,Vd,[13],1.4 L/kg
same,Activity,Cytochrome P450 2C9,Active
same,IC50,[14],6 nM
same,Drug uptake,Blood [15],35 ng/mL
same,Drug uptake,Blood [16],6 ng/mL
same,Drug uptake,Blood [17],2 ng/mL
same,clearance,[18],13 mL/min/kg
same,bioavailability,[19],84%
same,IC50,[20],5 nM
same,MRT,[21],1.1 h
same,Activity,Cytochrome P450 2D6,Active
same,Drug uptake,Blood [22],11 ng/mL
same,IC50,[23],1 nM

# From ChEMBL document CHEMBL1153804, “Optimization of a series of quinazolinone-derived antagonists of CXCR3” (Bioorg Med Chem Lett, 2009)
